Reference: ChEMBL document CHEMBL1126741 (J Med Chem, 1993)

Tests used:
D(2) dopamine receptor = D(2) dopamine receptor (Homo sapiens, UniProt P14416); experiment: Displacement of [3H]U-86170 from human D2-dopamine receptor expressed in CHO K1 cells; format: cell-based
Mus musculus [1] = experiment: Dose required to obtain hypothermic effect in mice following subcutaneous administration; format: functional; details: sc
Outline: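 Charles River mice (18–22 g), housed singly, given 0.1-mL sc injections at doses spaced in half-log intervals. Rectal temperature read 20 min after injection. Responders were those of four mice per dose that dropped >1.1 °C. ED50 by Spearman–Karber, with 95% confidence intervals.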

Mus musculus [2] = experiment: Maximum obtainable hypothermic effect up to 30 mg/kg dose in mice expressed as temperature decrease in degree Centigrade; format: functional
Outline: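 Mice (Charles River, 18–22 g) dosed sc in 0.1 mL at doses up to 30 mg/kg. Rectal temperature measured 20 min after injection. The mean maximum temperature drop at 20 min is recorded as a crude index of efficacy.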

[3] = Dose to reduce neuronal firing against 5-HT cells in rats (iv); format: functional; details: Rattus norvegicus
Outline: (§1)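 Male Sprague-Dawley rats (250-350 g) anaesthetised with chloral hydrate 400 mg/kg. Extracellular single-unit firing was recorded by glass microelectrode (pontamine sky blue in 2 M NaCl) from 5-HT cells in dorsal raphe or DA cells in substantia nigra pars compacta, with drug given iv. Cell sites were confirmed histologically by dye mark. ED50 is the dose inhibiting firing by 50%, in µg/kg ±SEM, with n animals.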

Felis catus [4] = experiment: (§2) Maximum decrease in sympathetic nerve discharge(SND) observed at 1 mg/kg dose in cat; format: functional; design: scale not given: the % may be the effect or the level left
Outline: (§3)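 Mongrel cats (2.5-4.0 kg) anaesthetised with chloralose 80 mg/kg iv, in a stereotaxic frame, femoral artery and vein cannulated. SND was quantified by cumulative integration of slow waves, with a 1 h equilibration and baseline taken over the last 10 min. Cumulative iv doses of 0.01, 0.03, 0.1, 0.3 and 1.0 mg/kg were given every 20 min, each read 15-20 min post-dose. ED50 is the dose reducing SND to 50% of pretreatment (95% CI). Maximum decrease at 1 mg/kg is given as % control ±SEM.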

[5] = Dose to reduce neuronal firing against DA cells (antagonist) in rats (iv); format: functional; details: Rattus norvegicus
Felis catus [6] = experiment: Dose required to reduce sympathetic nerve discharge in cats following intravenous administration
Felis catus [7] = experiment: as §2; format: functional; design: scale not given: the % may be the effect or the level left; remark: listed apart in the source
Outline: (§4)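 Chloralose-anesthetized mongrel cats (80 mg/kg iv), stereotaxic, femoral cannulation. SND integrated cumulatively; pretreatment value averaged over the last 10 min of a 1 h equilibration. Cumulative iv dosing from 0.01 up to 1.0 mg/kg every 20 min, read 15–20 min after each dose. Maximum SND decrease at 1 mg/kg expressed as % control (±SEM); n = 2–8 cats.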

Felis catus [8] = experiment: Dose required to reduce sympathetic nerve discharge in cat following intravenous administration; format: functional; outline: as §3
Felis catus [9] = experiment: Dose required to completely shut off sympathetic nerve discharge in cat following intravenous administration; format: functional
[10] = Dose to reduce neuronal firing against DA cells in rats (iv); format: functional; details: Rattus norvegicus; outline: as §1
Felis catus [11] = experiment: Maximum decrease in sympathetic nerve discharge(SND) +/-SEM observed at 1 mg/kg dose in cat; format: functional; design: scale not given: the % may be the effect or the level left; outline: as §4

Chain of D(2) dopamine receptor (P14416 whole entry): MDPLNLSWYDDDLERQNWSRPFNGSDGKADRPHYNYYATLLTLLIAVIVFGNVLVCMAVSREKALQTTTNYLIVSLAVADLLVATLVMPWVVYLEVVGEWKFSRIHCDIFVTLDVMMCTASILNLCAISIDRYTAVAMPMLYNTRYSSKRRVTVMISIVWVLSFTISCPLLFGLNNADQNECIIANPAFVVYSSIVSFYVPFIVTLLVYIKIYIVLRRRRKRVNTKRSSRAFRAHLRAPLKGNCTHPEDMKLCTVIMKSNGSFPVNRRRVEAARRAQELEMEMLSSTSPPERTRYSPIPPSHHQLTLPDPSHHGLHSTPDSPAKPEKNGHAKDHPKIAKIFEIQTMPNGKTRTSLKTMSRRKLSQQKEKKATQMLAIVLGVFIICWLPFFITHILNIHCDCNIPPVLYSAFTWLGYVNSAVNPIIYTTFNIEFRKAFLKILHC

Structure (SMILES) | Ki (D(2) dopamine receptor) [nM] | ED50 (Mus musculus [1]) [mg/kg] | Temperature (Mus musculus [2]) [°C] | ED50 [3] [mg/kg] | Control (Felis catus [4]) [%] | ED50 [5] [mg/kg] | ED50 (Felis catus [6]) [mg/kg] | Control (Felis catus [7]) [%] | ED50 (Felis catus [8]) [mg/kg] | ED50 (Felis catus [9]) [mg/kg] | ED50 [10] [mg/kg] | Control (Felis catus [11]) [%]
CCCN[C@H]1CCc2ccc3[nH]c(C(N)=O)cc3c2C1 | > 1670 | 17.3 | 1.8 | – | – | – | – | – | – | – | – | –
CCCN(CCC)[C@@H]1CCc2cccc(O)c2C1 | – | 1 | 4 | 0.0016 | 0 | 0.74 | 0.01 | – | – | – | – | –
CCCN(CCC)[C@H]1CCc2ccc3[nH]c(C(N)=O)cc3c2C1 | > 1000 | 1 | 2.2 | > 0.1 | – | – | – | 10 | 0.19 | – | – | –
CCCN(CCC)[C@@H]1CCc2ccc3[nH]c(C#N)cc3c2C1 [U-92,016-A] | 35 | 0.04 | 7.2 | 0.0034 | – | – | – | 0 | 0.017 | 0.03 | 0.084 | –
CCCN(CCC)[C@H]1CCc2ccc3[nH]c(C#N)cc3c2C1 | 896 | 1.3 | 6.3 | – | – | – | 0.15 | 0 | – | – | – | –
O=C1CC2(CCCC2)CC(=O)N1CCCCN1CCN(c2ncccn2)CC1 [BUSPIRONE] | – | 3 | 1.9 | 0.0154 | – | 0.0113 | – | 43 | 0.08 | – | – | –

Continued, in another order:

Ki (D(2) dopamine receptor) [nM] | Structure (SMILES) | ED50 (Mus musculus [1]) [mg/kg] | Temperature (Mus musculus [2]) [°C] | ED50 [3] [mg/kg] | Control (Felis catus [4]) [%] | ED50 [5] [mg/kg] | ED50 (Felis catus [6]) [mg/kg] | Control (Felis catus [7]) [%] | ED50 (Felis catus [8]) [mg/kg] | ED50 (Felis catus [9]) [mg/kg] | ED50 [10] [mg/kg] | Control (Felis catus [11]) [%]
> 333 | CCCN(CCCCN1C(=O)CC(C)(C)CC1=O)[C@H]1CCc2ccc3[nH]c(C#N)cc3c2C1 | 3.1 | 3.9 | – | – | – | – | – | – | – | – | –
38 | CCCN(CCCCN1C(=O)CC(C)(C)CC1=O)[C@@H]1CCc2ccc3[nH]c(C(N)=O)cc3c2C1 | 9.7 | 2.8 | – | – | – | 0.41 | 22 | – | – | – | –
> 1000 | CCCN(CC1CC1)[C@H]1CCc2ccc3[nH]c(C(N)=O)cc3c2C1 | 9.7 | 3.3 | – | – | – | 0.4 | 14 | – | – | – | –
215 | CCCN(CCC)[C@@H]1CCc2ccc3[nH]c(C(N)=O)cc3c2C1 | 0.6 | 3.3 | > 0.1 | – | – | – | – | 0.19 | – | – | 0
44 | CCCN(CCCCN1C(=O)CC(C)(C)CC1=O)[C@@H]1CCc2ccc3[nH]c(C#N)cc3c2C1 | 0.13 | 6.8 | – | – | – | 0.01 | 0 | – | – | – | –
914 | CCCN(CCCCN1C(=O)CC(C)(C)CC1=O)[C@H]1CCc2ccc3[nH]c(C(N)=O)cc3c2C1 | 4.1 | 2.2 | – | – | – | – | – | – | – | – | –
857 | CCCN[C@@H]1CCc2ccc3[nH]c(C(N)=O)cc3c2C1 | 2.3 | 2.4 | – | – | – | – | – | – | – | – | –
389 | CCCN(CC1CC1)[C@@H]1CCc2ccc3[nH]c(C(N)=O)cc3c2C1 | 2.3 | 4 | – | – | – | 0.9 | 43 | – | – | – | –
